Reference: paper PMC4964276 (The Biochemical journal, 2016)

How the values were obtained:
[1] = test system: RI subunits of PKA; conditions: cited from earlier work
[2] = test system: D/D domain of RIIα (RIIα-D/D(1–44)); assay: Isothermal titration calorimetry; assay type: binding, human; conditions: ITC, one-site model, 25 °C, pH 7.5; three independent measurements
How it was run: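 Run in 20 mM Hepes, pH 7.5, 150 mM NaCl at 25 °C. Cell held RIIα D/D domain at 20 μM, and the syringe held the test AKAP18β(43–83) peptide at 100 μM. There were 25–30 injections of 10–12 μl at 5–20 min intervals. Incremental heat per mole was fitted by non-linear least squares to a one-site model, and protein concentration was adjusted by the fit.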

## smAKAP: RI-specific AKAP, full-length [reference compound]
[1]; ref [14]
  Binding preference for RI, smAKAP: preferentially or specifically bind RI

## SKIP: AKAP that preferentially or specifically binds RI
[1]; ref [12],[13]
  Binding preference for RI, SKIP: preferentially or specifically bind RI

## NGGEPDDAELVRLSKRLVENAVLKAVQQY LEETQ NKNKP GE [AKAP18β(43–83)]
[2]
  n (sites): 0.98 sites
